Series [1] can be described thus: Partition coefficient at pH 7.4 by shake-flask method. It is filed as physicochemical. Particulars: octanol/water. An outline of the steps: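 Octanol-water partition coefficient by shake-flask at pH 7.4, reported with SEM.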
The subject of series [2] is V79. As to the kind of experiment: Antiproliferative activity against chinese hamster wild-type V79 NTR-ve cells after 18 hrs. Particulars: Cricetulus griseus, V79, 18 h. Format: functional, cell-based.
Series [3] has as its system V79. As to the kind of experiment: Antiproliferative activity against chinese hamster V79 NTRpuro cells after 18 hrs. Format: functional, cell-based. Particulars: Cricetulus griseus, V79, 18 h.
Series [4] concerns V79. As to the kind of experiment: Selectivity ratio of IC50 for V79 NTR-ve cells to IC50 for V79 NTRpuro cells. It is filed as functional, Cricetulus griseus.
For series [5], the system named is EMT6. As to the kind of experiment: Antiproliferative activity against mouse wild type EMT6 NTR-ve cells after 18 hrs. Format: functional, cell-based. Particulars: EMT6, 18 h.
Series [6] has as its system EMT6. As to the kind of experiment: Antiproliferative activity against mouse EMT6 NTRpuro cells after 18 hrs. It is filed as functional, cell-based. Particulars: EMT6, 18 h.
The test system of series [7] is EMT6. As to the kind of experiment: Selectivity ratio of IC50 for EMT6 NTR-ve cells to IC50 forEMT6 NTRpuro cells. Format: functional, Mus musculus.
For series [8], the system named is WiDr. As to the kind of experiment: Antiproliferative activity against human wild type WiDr NTR-ve cells after 18 hrs. Format: functional, cell-based.
Series [9] has as its system WiDr. As to the kind of experiment: Antiproliferative activity against human WiDr NTRneo cells after 18 hrs. It is filed as functional, cell-based.
Series [10] deals with WiDr. As to the kind of experiment: Selectivity ratio of IC50 for WiDr NTR-ve cells to IC50 for WiDr NTRneo cells. Format: functional, Homo sapiens.
Series [11] in a line: Antiproliferative activity against human wild type Skov3 NTR-ve cells after 18 hrs. Format: functional, cell-based.
The test system of series [12] is V79. As to the kind of experiment: Clonogenic survival of V79 NTRoua cells after 5 hrs by MCL assay. Format: functional, Cricetulus griseus.
Series [13] in a line: Antiproliferative activity against human Skov3 NTRneo cells after 18 hrs. Format: functional, cell-based. As to conditions: SK-OV-3, 18 h.
The nature of series [14]: Selectivity ratio of IC50 for Skov3 NTR-ve cells to IC50 for Skov3 NTRneo cells. Format: functional, Homo sapiens.
Series [15] relates to V79. As to the kind of experiment: Clonogenic survival of 3% V79 NTRpuro cells in co-cultures with 97% V79 NTRoua after 5 hrs by MCL assay. Format: functional, Cricetulus griseus. An outline of the steps: (§1)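 Multicellular layer cocultures of 3% V79-NTRpuro activators and 97% V79oua NTR-ve targets (ouabain-resistant), exposed to prodrug for 5 h. MCLs were then trypsin-dissociated and plated in ouabain or puromycin selective media for clonogenic survival. C10 (10% survival) interpolated for activators and targets; AC/TC ratio derived. Mean with SEM or range over independent experiments.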

For series [16], the system named is V79. As to the kind of experiment: Clonogenic survival of 97% V79 NTRoua cells in co-cultures with 3% V79 NTRpuro cells after 5 hrs by MCL assay. Format: functional, Cricetulus griseus. In short, it runs like this: as §1
Series [17] is described as follows: Toxicity in ip dosed CD1 nude mouse in sodium acetate. Format: organism-based. Particulars: in vivo. An outline of the steps:
(§2)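 Maximum tolerated dose (MTD) determined in CD-1 nude mice after a single i.p. injection of prodrug, given in the vehicle named in each line.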

Series [18] deals with EMT6. As to the kind of experiment: Antitumor activity against mixed mouse EMT6/EMT6 NTRpuro cells injected in CD1 nude mouse assessed as cell kill at 300 umol/kg, ip in acetate after 18 hrs. Format: functional.
Series [19] deals with WiDr. As to the kind of experiment: Antitumor activity against human 100% WiDr NTRneo tumor cells injected in CD1 nude mouse assessed as growth delay at 300 umol/kg, ip in acetate. It is filed as functional. An outline of the steps:
(§3)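 WiDr-NTRneo tumours (100% NTR+ve, or 1:9 NTR+ve:NTR-ve mixtures) in CD-1 nude mice, given a single i.p. dose at MTD. Read-out is median growth delay to 15 mm mean diameter, plus tumours not palpable 100 days after treatment. Aziridine given at 200 µmol/kg as positive control in every experiment.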

Series [20] can be described thus: Solubility in alpha MEM. Format: physicochemical. In short, it runs like this:
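Solubility (mM) in α-MEM with 5% fetal calf serum at ambient temperature, measured by HPLC.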

Series [21] is described as follows: Stability in alpha MEM at 37 degC after 24 hrs. It is filed as physicochemical. As to conditions: read-out: Stability. In short, it runs like this: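 Percent parent compound remaining, by HPLC, after holding in α-MEM with 5% fetal calf serum at 37 °C for 24 h.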
Series [22] can be described thus: Toxicity in ip dosed CD1 nude mouse in DMA/PEG. It is filed as organism-based. As to conditions: in vivo. In short, it runs like this: as §2
The subject of series [23] is EMT6. As to the kind of experiment: Antitumor activity against mixed mouse EMT6/EMT6 NTRpuro cells injected in CD1 nude mouse assessed as cell kill at 560 umol/kg, ip in DMA/PEG after 18 hrs. It is filed as functional.
The subject of series [24] is WiDr. As to the kind of experiment: Antitumor activity against human 100% WiDr NTRneo tumor cells injected in CD1 nude mouse assessed as growth delay at 560 umol/kg, ip in DMA/PEG. It is filed as functional. An outline of the steps:
as §3

Series [25] can be described thus: Toxicity in ip dosed CD1 nude mouse in DMSO/PEG. It is filed as organism-based. Particulars: in vivo. In short, it runs like this:
as §2

Series [26] is described as follows: Toxicity in ip dosed CD1 nude mouse in DMSO. Format: organism-based. Particulars: in vivo. An outline of the steps: as §2
Series [27] relates to EMT6. As to the kind of experiment: Antitumor activity against mixed mouse EMT6/EMT6 NTRpuro cells injected in CD1 nude mouse assessed as cell kill at 562 umol/kg, ip in DMSO/PEG after 18 hrs. Format: functional.
For series [28], the system named is WiDr. As to the kind of experiment: Antitumor activity against human 10% WiDr NTRneo/ 90% WiDr tumor cells injected in CD1 nude mouse assessed as growth delay at >1330 umol/kg, ip in DMSO. Format: functional. An outline of the steps: as §3
Series [29] concerns WiDr. As to the kind of experiment: Antitumor activity against human 100% WiDr NTRneo tumor cells injected in CD1 nude mouse assessed as growth delay at >1330 umol/kg, ip in DMSO. It is filed as functional. In short, it runs like this:
as §3

For series [30], the system named is WiDr. As to the kind of experiment: Antitumor activity against human 100% WiDr NTRneo tumor cells injected in CD1 nude mouse assessed as growth delay at 562 umol/kg, ip in DMSO/PEG. It is filed as functional. In short, it runs like this: as §3
Series [31] has as its system EMT6. As to the kind of experiment: Antitumor activity against mixed mouse EMT6/EMT6 NTRpuro cells injected in CD1 nude mouse assessed as cell kill at 237 umol/kg, ip in DMSO/PEG after 18 hrs. It is filed as functional.
Series [32] relates to WiDr. As to the kind of experiment: Antitumor activity against human 100% WiDr NTRneo tumor cells injected in CD1 nude mouse assessed as growth delay at 237 umol/kg, ip in DMSO/PEG. Format: functional. In short, it runs like this:
as §3

Broadly, the logD is the decadic logarithm of the distribution of all forms, ionised or not, between an organic phase and buffer at a given pH. A lower logD goes with lower lipophilicity. The IC50 is the point on the concentration scale where inhibition reaches its midpoint. The solubility is how much of the substance goes into solution per volume.

Converted amounts (≈) assume the structure as drawn.

Consider `O=C(NCCN1CCOCC1)c1cc(N(CCCl)CCCl)c([N+](=O)[O-])cc1[N+](=O)[O-]`, for which the pH-dependent lipophilicity (logD) in series [1] stood at 1.6. For the same compound, the IC50 was 201 µM with V79 [2]; 130 µM with V79 [3]; 242 µM in the series with EMT6 [5]; 30 µM in the series with EMT6 [6]; 243 µM in the series with WiDr [8]; 149 µM in the series with WiDr [9]. Moreover, the concentration for half-maximal inhibition (IC50) came out at 383 µM in [11] and 82 µM in series [13]. Further, the “Ratio IC50” value with V79 [4] is listed as 1.6; in the series with EMT6 [7], 8.9; with WiDr [10], 1.7; in series [14], 5. The Activity in the series with V79 [12] was 3500 µM; in the series on V79 [15], 1500 µM; with V79 [16], 3000 µM; in the series with WiDr [19], 27 days. The compound also showed an MTD in [17] of 300 µmol/kg. Also, the LCK with EMT6 [18] came out at 0.07. For the same compound, the solubility in series [20] came out at 5200 µM (≈ 2410 µg/mL). In addition, the remaining at 24 h in series [21] is 100%.
For the compound `O=C(NCC(O)CO)c1cc(N(CCCl)CCCl)c([N+](=O)[O-])cc1[N+](=O)[O-]` (stereo unspecified), the logD in series [1] is 0.93. The IC50 was determined as 1160 µM in the series on V79 [2]; 10 µM in the series with V79 [3]; 839 µM in the series with EMT6 [5]; 1.14 µM in the series on EMT6 [6]; 984 µM in the series with WiDr [8]; 14 µM in the series on WiDr [9]. Moreover, the figures for the IC50 in [11] and in series [13] were 1710 µM and 5.1 µM, respectively. Also, the “Ratio IC50” value with V79 [4] is reported as 135; with EMT6 [7] it was 803; in the series on WiDr [10], 79; in series [14] it was 327. The Activity turned out to be 3500 µM in the series on V79 [12], 95 µM in the series on V79 [15], 510 µM in the series on V79 [16] and 75 days with WiDr [24]. The MTD in series [22] was 560 µmol/kg. Moreover, the LCK with EMT6 [23] is listed as 1.49. In addition, in series [20], the solubility was 2900 µM (≈ 1230 µg/mL). In addition, the remaining at 24 h in series [21] was 100%.
Regarding `NC(=O)c1cc(N(CCBr)CCBr)c([N+](=O)[O-])cc1[N+](=O)[O-]`, the logD in [1] amounted to 1.97. Besides, the half-inhibitory concentration (IC50) in the series with V79 [2] came to 43 µM; with V79 [3] it was 0.18 µM; with EMT6 [5] it was 48 µM; with EMT6 [6], 0.04 µM; with WiDr [8], 40 µM; with WiDr [9], 0.22 µM. The IC50 in series [11] was found to be 58 µM; in series [13], 0.33 µM. For the same compound, the “Ratio IC50” value in the series with V79 [4] is 302; in the series on EMT6 [7] it was 1110; in the series on WiDr [10], 174; in [14], 211. Further, the Activity in the series with V79 [12] was over 50 µM; in the series on V79 [15], 3.3 µM; with V79 [16], 4.6 µM; in the series with WiDr [28], 20 days; with WiDr [29], over 84 days; in the series on WiDr [30] it was over 84 days. Further, the MTD in series [25] and in series [26] was over 1330 µmol/kg throughout. The LCK in the series on EMT6 [27] turned out to be 4.17. The remaining at 24 h in series [21] came out at 98%.
In [1], `O=C(NCC(O)CO)c1cc(N(CCI)CCI)c([N+](=O)[O-])cc1[N+](=O)[O-]` (stereo unspecified) yielded a log distribution coefficient (logD) of 1.79. Moreover, the 50% inhibitory concentration (IC50) turned out to be 114 µM in the series with V79 [2]; 1 µM with V79 [3]; 58 µM in the series on EMT6 [5]; 0.12 µM in the series on EMT6 [6]; 64 µM with WiDr [8]; 0.82 µM in the series with WiDr [9]. The IC50 in series [11] turned out to be 97 µM; in series [13], 0.56 µM. Besides, the “Ratio IC50” value with V79 [4] was 100; with EMT6 [7], 482; with WiDr [10], 90; in series [14] it was 172. Further, the Activity stood at 245 µM in the series on V79 [12], 12.5 µM with V79 [15], 54 µM in the series with V79 [16] and 37 days in the series on WiDr [32]. Besides, in series [25], the MTD was 237 µmol/kg. For the same compound, in the series with EMT6 [31], the LCK was determined as 0.54. In [20], this compound returned a solubility of 960 µM (≈ 584 µg/mL). Moreover, the remaining at 24 h in [21] was determined as 90%.

Values taken from ChEMBL document CHEMBL1142960, “Synthesis and structure-activity relationships for 2,4-dinitrobenzamide-5-mustards as prodrugs for the Escherichia coli nfsB nitroreductase in gene therapy” (J Med Chem, 2007).
